MrgX1 antagonist: blocks BAM8-22 activation of human MrgX1 receptor; MRGX1-HEK293 calcium flux, Fluo-4, BAM8-22 antagonism; stronger effect = lower value; B-score at 10 µM; 1.3% of 310,000 active; AID 588676;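 active = calcium-response B-score plate-corrected more than 3 library SD below zero, starting fluorescence within 5 deviations, no agonist response on first addition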;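 also: peak minus trough fluorescence over baseline after final BAM8-22 challenge near maximal dose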
Target sequence (Q96LB2 whole entry, looked up): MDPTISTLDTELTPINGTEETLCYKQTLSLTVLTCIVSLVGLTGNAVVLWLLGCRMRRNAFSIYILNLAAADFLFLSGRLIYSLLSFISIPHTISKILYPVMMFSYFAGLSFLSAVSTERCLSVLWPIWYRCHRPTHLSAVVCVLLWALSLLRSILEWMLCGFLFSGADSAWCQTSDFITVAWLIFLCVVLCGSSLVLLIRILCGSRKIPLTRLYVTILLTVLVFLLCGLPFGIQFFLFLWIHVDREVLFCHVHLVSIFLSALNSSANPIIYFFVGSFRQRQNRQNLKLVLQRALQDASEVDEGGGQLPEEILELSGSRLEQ
RGS4 inh: human RGS4 inhibition. 0.45% of 310,000 active. HEK293 M3R/RGS4 inducible, Fluo-4 calcium flux; stronger effect = higher value; triggered by carbachol at its EC20. B-score at 10 µM;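 active = B-score, a plate-corrected calcium signal, over three deviations above library mean, with baseline fluorescence within five deviations of library mean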;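 also: RGS4 expression induced by doxycycline in cells with stable M3 receptor; B-score is computed from the integrated fluorescence ratio over baseline after carbachol; higher B-score means a larger calcium signal and so more RGS4 inhibition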
Target sequence (P49798 whole entry, looked up): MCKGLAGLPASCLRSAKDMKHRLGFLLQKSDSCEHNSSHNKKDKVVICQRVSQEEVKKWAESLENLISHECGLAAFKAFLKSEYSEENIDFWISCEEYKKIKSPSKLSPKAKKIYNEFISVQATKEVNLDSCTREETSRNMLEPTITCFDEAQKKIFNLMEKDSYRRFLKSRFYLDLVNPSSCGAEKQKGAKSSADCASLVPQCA
RGS4 pot: potentiators or activators of RGS4. B-score at 10 µM. HEK293 M3R/inducible RGS4, carbachol calcium flux Fluo4; stronger effect = lower value. 0.92% of 310,000 active;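 active = B-score of the integrated calcium signal more than 4 SD below the library mean, with starting fluorescence not abnormally high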;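 also: negative B-score means reduced calcium response which marks RGS4 activation or potentiation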
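System – HEK293 FlpIn-TREx cells, stable M3R, doxycycline-inducible RGS4 · Reagent – ECmax carbachol challenge · Times – compound preincubation 20 min at room temperature before agonist · Technique – Fluo4 fluorescence kinetic imaging of calcium · Measure – B score of integrated Fluo4 ratio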
MrgX1 ag: agonists of human MrgX1 receptor. MrgX1-HEK293 cells, Fluo-4 calcium fluorescence, agonist mode; stronger effect = higher value. 0.44% of 310,000 active. B-score at 10 µM;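 active = calcium response B-score plate-corrected fluorescence ratio at least 3 library SD, with starting fluorescence B-score inside 5 SD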
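Assay system: stable human MrgX1 HEK293 cell line. Quantity: 15,000 cells per well. Schedule: cells plated overnight, dye loaded 0.5 h 37 °C, 0.5 h room temperature. Detection: Fluo-4 NW calcium-flux fluorescence, kinetic read. Read-out basis: peak-minus-minimum fluorescence over baseline, converted to B scores. Control set: positive and negative control wells on each plate.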
MrgX1 allo act: allosterically activates human MrgX1 receptor signaling; Q96LB2; MrgX1-HEK293, Fluo-4 calcium flux, FDSS; stronger effect = higher value; B-score at 10 µM; 0.63% of 310,000 active; AID 588675;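 active = plate-corrected calcium response at least 3 library SD above typical, normal starting fluorescence, not activating the receptor alone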;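 also: compound read alongside a low EC10 to EC30 dose of BAM8-22 agonist; peak minus trough fluorescence over baseline measured at the second addition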
RGS4 activ val: RGS4 activation, validation assay | shares compounds with RGS4 pot | HEK293 M3R/RGS4 inducible, carbachol calcium flux Fluo4 | inhibition, % at 10 µM | 89% of 1,100 active | AID 602282;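 active = inhibition above 3 SD of the buffer control wells, cut at about 41% in these data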;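 also: signal is the integrated peak-minus-minimum Fluo4 fluorescence over baseline ratio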
M3R Ca counter: activity in cells without induced RGS4 expression; shares compounds with RGS4 pot; HEK293 M3R non-induced RGS4, Fluo4 calcium flux; after carbachol challenge at its EC90; inhibition, % at 10 µM; 82% of 1,100 active;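 active = inhibition exceeding 3 SD of buffer-only control wells, cut at about 26% in these data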;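 also: percent drop in integrated peak-minus-baseline over baseline Fluo4 ratio after carbachol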
Large screens that a line does not name were inactive (follow-up assays come after a bar, where shown). This is a sample that favours compounds with a hit; in the whole collection about 3.5% have one here.

Cc1ccc(C)c(N2CCN(C(=O)CCS(=O)(=O)c3ccc4c(c3)oc(=O)n4C)CC2)c1	none
CCc1nnc(NC(=O)c2sc3nc4cc(C)ccc4cc3c2N)s1	RGS4 pot -8.8 | RGS4 activ val 72 | M3R Ca counter 32
Cc1ccc(Cl)cc1N1CCN(C(=S)NCCc2ccccc2)CC1	RGS4 pot -12 | RGS4 activ val 94 | M3R Ca counter 67
COc1ccc(C(=O)c2cnc3ccccc3c2-c2ccccc2)cc1	RGS4 pot -8.6 | RGS4 activ val 86 | M3R Ca counter 66
Cc1n[nH]c(=O)c2c(NC(=O)CSc3nncs3)oc(C)c12	none
O=C(Oc1ccc(OC(=O)N2CCCCC2)cc1)c1ccccc1	RGS4 pot -10 | RGS4 activ val 62 | M3R Ca counter 84
CC1CCN(S(=O)(=O)c2cc3c4c(c2)C(C)C(=O)N4CCC3)CC1 (stereo not given)	none
CC(C)(C)C(=O)/C(=C/c1ccc(Cl)cc1)n1cncn1	none
CC(=O)OCCCNc1cc(Sc2ccc(C)cc2)c2nonc2c1[N+](=O)[O-]	none
CC(C)(C)S(=O)(=O)c1ccsc1C(=O)O	RGS4 pot -16 | RGS4 activ val inactive | M3R Ca counter inactive
CCCn1c2ccc(C)cc2c2nnc(SCCN3CCCCC3)nc21	RGS4 pot -8.9 (no result: MrgX1 antagonist, MrgX1 ag, MrgX1 allo act) | RGS4 activ val 79 | M3R Ca counter 84
CC1(C)O[C@@H]1COc1c2ccoc2cc2oc(=O)ccc12	none
COC(=O)CCCn1nc(NC(=O)COc2ccc(F)cc2)cc1C	none
CCOC(=O)c1c(-c2ccccc2)oc2ccc(O)c(CN3CCN(C)CC3)c12	RGS4 pot -8.1 | RGS4 activ val 69 | M3R Ca counter 49
C/C(N)=C(/C#N)C(=O)COC(=O)CCCNC(=O)c1ccc(Cl)cc1	none
CCCN(C(=O)CSc1nc2ccccc2n1CC)C1CCS(=O)(=O)C1 (stereo not given)	none
NC(=O)C[N+]1(CC#CC(O)(c2ccccc2)c2ccccc2)CCCC1	RGS4 pot -12 | RGS4 activ val 52 | M3R Ca counter inactive
CCOC(=O)C1CCN(c2c(C(=O)c3ccccc3)cnc3ccc(CC)cc23)CC1	RGS4 pot -7.7 | RGS4 activ val 90 | M3R Ca counter 43
C=CCNc1nc(N2CCCCC2)c(C#N)c2c1CN(Cc1ccccc1)CC2	RGS4 pot -8.9 | RGS4 activ val 94 | M3R Ca counter 81
Cc1ccc(-n2nc(C)cc2Nc2ncc(Cl)cc2Cl)cc1	RGS4 pot -8.7 | RGS4 activ val 92 | M3R Ca counter 74
O=C(O)c1ccccc1C(=O)Nc1ccccc1	none
COc1ccc(C2CC2/C(C)=N/OC(=O)C2CC2)cc1 (stereo not given)	none
COc1ccc(/C=C2\CCCC(C(=O)C(F)(F)F)=C2O)cc1	none
O=C(COc1ccc(S(=O)(=O)N2CCOCC2)cc1Cl)NCc1ccccn1	none
CSCCCNC(=S)Nc1cccc(S(=O)(=O)NC2=NCCC2)c1	none
CCCCCCCn1ccc(=N)cc1	RGS4 pot -9.2 | RGS4 activ val 69 | M3R Ca counter 30
CCN(CC)C1CCN(C(=O)c2cc(COc3ccccc3SC)on2)C1 (stereo not given)	none
COc1c(C(=O)Nc2ccc(Cc3ccncc3)cc2)ccc2ccccc12	RGS4 pot -13 | RGS4 activ val 92 | M3R Ca counter 86
Cc1cc(Br)ccc1OCCCCN1CCC(C)CC1	RGS4 pot -8.5 | RGS4 activ val 89 | M3R Ca counter 64
CC(C)(C)CN1CCN(Cc2cccnc2)CC1CCO (stereo not given)	none
CC(C)CN(CC(C)C)S(=O)(=O)N1CCC(C(=O)NCc2ccc(F)cc2)CC1	none
N#CC1=C(N)OC2=C(C(=O)CC(c3ccccc3)C2)C1c1ccc2c(c1)OCO2 (stereo not given)	RGS4 pot -8.2 | RGS4 activ val 92 | M3R Ca counter 68
C/C(=N\NC(=O)COc1cccc(C)c1)c1ccc2ccccc2c1O	none
O=C(NCC(=O)N1CCN(c2ccccn2)CC1)c1ccc(Br)o1	none
CCOC(=O)c1cc(-c2ccccc2)nc2nc(N(CC)CC)sc12	RGS4 pot -9 | RGS4 activ val 88 | M3R Ca counter 76
CCN(CC)CCNC(=O)c1ccc(NC(=O)c2cccc(S(=O)(=O)Nc3ccc(C)cc3)c2)cc1	RGS4 pot -12 | RGS4 activ val 92 | M3R Ca counter 69
CN1C2CCC1CC(OC(c1ccccc1)c1ccccc1)C2 (stereo not given)	RGS4 pot -8.8 | RGS4 activ val 92 | M3R Ca counter 91
CCOc1cc(-c2ccc(N)c(OCC)c2)ccc1N	none
C=CCN(Cc1ccc(OC)c(OC)c1)C(=O)c1cc2cc(F)ccc2[nH]1	none
COc1ccc(N(CC(=O)N2CCN(Cc3ccccc3)CC2)S(C)(=O)=O)cc1Cl	none
COC(=O)C(NC(=O)COc1ccccc1)(Nc1nc2c(s1)CCCC2)C(F)(F)F (stereo not given)	RGS4 pot -12 | RGS4 activ val 80 | M3R Ca counter 33
Cc1cccc(C)c1OCc1cc(C(=O)NCC2CC2)no1	none
CCOC(=O)c1nnn(-c2nonc2-n2cccc2)c1CN1CCC(C)CC1	RGS4 pot -8 | RGS4 activ val 72 | M3R Ca counter inactive
COc1ccc(C2(CNC(=O)Cc3ccccc3)CCCC2)cc1OC	RGS4 pot -8 | RGS4 activ val inactive | M3R Ca counter inactive
CC(=O)c1cccc(OCC(=O)N2CCN(c3ccc(C(F)(F)F)cn3)CC2)c1	RGS4 pot -12 | RGS4 activ val inactive | M3R Ca counter inactive
CCOC(=O)c1sc2cc([N+](=O)[O-])cc(SCCO)c2c1N	none
CC(C)c1ccc(C(=O)NCCCN2CCOCC2)cc1	none
Cc1cccc(NS(=O)(=O)c2ccc(C3CCCCC3)cc2)c1	RGS4 pot -8.8 | RGS4 activ val 94 | M3R Ca counter 92
COc1ccc(NC(=O)c2ccc3ccccc3n2)cc1S(=O)(=O)N1CCCCC1	RGS4 pot -8.6 | RGS4 activ val 92 | M3R Ca counter 49

Bioassay records from PubChem BioAssay.
